ChEMBL document CHEMBL1926653, “Synthesis and binding assays of novel 3,3-dimethylpiperidine derivatives with various lipophilicities as σ₁ receptor ligands” (Bioorg Med Chem, 2011)

Legend:
[1] = Displacement of [3H]DTG from sigma 2 receptor in rat liver membranes; type: cell membranes, Membrane; settings: read-out: Ki(app)
Outline: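 Sigma-2 site labelled with [3H]-DTG at 30 Ci/mmol, following Matsumoto et al. Curves used 6–9 concentrations of test drug, repeated in two or three experiments with duplicate samples. IC50 (50% inhibition of specific binding) and apparent Ki were obtained by nonlinear curve fitting.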

[2] = molecular target: T1, 3-beta-hydroxysteroid-Delta(8),Delta(7)-isomerase (Cavia porcellus, UniProt Q60490); experiment: Displacement of [3H]-emopamil from delta(8)-delta(7) sterol isomerase in guinea pig liver membranes; type: cell membranes, Membrane; settings: read-out: Ki(app)
T1 sequence (Q60490 whole entry): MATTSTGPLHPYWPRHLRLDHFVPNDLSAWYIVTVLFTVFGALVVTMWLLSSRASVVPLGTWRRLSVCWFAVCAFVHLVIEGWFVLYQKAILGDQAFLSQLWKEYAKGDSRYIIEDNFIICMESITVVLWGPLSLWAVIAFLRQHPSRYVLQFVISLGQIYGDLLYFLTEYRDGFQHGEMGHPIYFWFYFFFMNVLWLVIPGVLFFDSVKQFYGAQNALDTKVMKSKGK
Outline: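 Assay followed Moebius et al. Inhibition curves used 6–9 drug concentrations over two or three experiments run in duplicate. IC50 is the concentration giving 50% loss of specific radioligand binding. Apparent Ki came from nonlinear curve fitting.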

[3] = molecular target: Sigma non-opioid intracellular receptor 1 (Cavia porcellus) (UniProt Q60492); experiment: Displacement of [3H]-(+)-pentazocine from sigma 1 receptor in guinea pig brain membranes at 10^-10 M; type: cell membranes; settings: Membrane
Sigma non-opioid intracellular receptor 1 (Cavia porcellus), sequence (Q60492 whole entry): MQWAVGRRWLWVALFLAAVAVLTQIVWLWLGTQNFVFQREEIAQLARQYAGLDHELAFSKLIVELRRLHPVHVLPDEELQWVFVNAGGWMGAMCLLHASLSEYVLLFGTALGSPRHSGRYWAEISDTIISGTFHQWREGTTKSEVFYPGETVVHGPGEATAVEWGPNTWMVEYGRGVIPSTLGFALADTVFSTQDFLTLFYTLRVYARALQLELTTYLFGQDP

[4] = Selectivity ratio of Ki for sigma 2 receptor in rat liver membranes to Ki for sigma 1 receptor in guinea pig brain membranes; type: cell membranes; settings: Membrane
[5] = molecular target: Sigma non-opioid intracellular receptor 1 (Cavia porcellus, UniProt Q60492); experiment: Displacement of [3H]-(+)-pentazocine from sigma1 receptor in guinea pig brain membranes without cerebellum; type: cell membranes, Membrane; settings: read-out: Ki(app)
Sigma non-opioid intracellular receptor 1 (Cavia porcellus, UniProt Q60492), sequence (Q60492 whole entry): as above

[6] = molecular target: Sigma non-opioid intracellular receptor 1 (Rattus norvegicus, UniProt Q9R0C9); experiment: Binding affinity to sigma1 receptor in rat brain membranes; type: cell membranes
Sigma non-opioid intracellular receptor 1 (Rattus norvegicus, UniProt Q9R0C9), sequence (Q9R0C9 whole entry): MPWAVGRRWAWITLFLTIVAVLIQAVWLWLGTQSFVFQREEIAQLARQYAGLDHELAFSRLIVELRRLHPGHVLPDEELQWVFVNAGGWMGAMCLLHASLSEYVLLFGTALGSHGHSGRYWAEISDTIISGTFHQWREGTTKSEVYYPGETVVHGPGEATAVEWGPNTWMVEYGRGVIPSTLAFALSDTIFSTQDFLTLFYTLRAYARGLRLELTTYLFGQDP
Outline: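 Radioligand displacement binding. IC50 is the concentration inhibiting 50% of specific radioligand binding, from 6–9 concentrations of the test drug, run in two or three experiments with duplicate samples. Apparent Ki came from nonlinear curve fitting. Compounds were tested as hydrochloride salts, or as free bases in some cases.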

| SMILES | Ki [1] [nM] | Ki [2] [nM] | inhibition [3] [%] | Ratio Ki [4] | Ki [5] [nM] | Ki [6] [nM] |
| --- | --- | --- | --- | --- | --- | --- |
| CC1(C)CCCN(CCCCCC2CCCc3sccc32)C1 (racemic) | 28.1 | 2.11 | 78 |  |  |  |
| CC1(C)CCCN(CCNc2nc3ccccc3s2)C1 | 742 | 115 |  | 1.3 | 566 |  |
| CC1(C)CCCN(CCCn2ccc3ccccc32)C1 | 194 |  |  | 3.8 | 50.9 |  |
| CC1(C)CCCN(CCNc2nccs2)C1 | 3330 | 1400 |  | 7.2 | 459 |  |
| CC(C(O)c1ccc(O)cc1)N1CCC(Cc2ccccc2)CC1 (racemic) [IFENPRODIL] |  | 15 |  |  |  |  |
| CC1(C)CCCN(CCCc2cccc3occc23)C1 | 42.3 | 1.1 |  | 0.7 | 63.5 |  |
| CC1(C)CCCN(CCCC2CCCc3sccc32)C1 (racemic) [listing 2 of 3 here] | 38 | 3.07 |  |  | 0.21 |  |
| COc1cccc2c1CCCC2CCCCN1CCCC(C)(C)C1 (stereo unspecified) | 247 | 0.67 |  | 117 | 2.12 |  |
| CC1(C)CCCN(CCCC2CCCc3sccc32)C1 (racemic) [listing 3 of 3 here] |  |  |  | 180 |  |  |
| CC1(C)CCCN(CCCCN2CCCC(C)(C)C2)C1 | 414 | 213 |  | 29 | 14.1 |  |
| CC1(C)CCCN(CCCCC2CCCCC2)C1 | 19.6 | 3.8 |  | 19 | 1.02 |  |
| CC1(C)CCCN(CCCc2c[nH]c3ccccc23)C1 | 110 |  |  | 2.6 | 41.6 |  |
| CC1(C)CCCN(CCCC2CCCc3[nH]ccc32)C1 (racemic) | 119 |  |  | 4.4 | 27.1 |  |
| CC1(C)CCCN(CCCCC2CCCCc3ccccc32)C1 (racemic) | 65.9 | 7.3 |  | 471 | 0.14 |  |
| CC1(C)CCCN(CCCC2CCCCc3ccccc32)C1 (racemic) | 37.5 | 0.2 |  | 101 | 0.38 |  |
| CC1(C)CCCN(CC(=O)Nc2nc3c(s2)C(=O)CCC3)C1 | > 10000 | > 10000 |  |  | > 10000 |  |

Next, values leading:

| Ki [1] [nM] | Ki [2] [nM] | inhibition [3] [%] | Ratio Ki [4] | Ki [5] [nM] | Ki [6] [nM] | SMILES |
| --- | --- | --- | --- | --- | --- | --- |
| > 10000 | > 10000 |  |  | > 10000 |  | CC1(C)CCCN(CCNc2nc3c(s2)C(=O)CCC3)C1 |
| 1810 |  |  | 0.4 | 3690 |  | CC1(C)CCCN(Cc2cc3ccccc3o2)C1 |
|  |  |  |  |  | > 3960 | CC1(C)CCCN(CCCC2CCCc3sccc32)C1 (racemic) [listing 1 of 3 here] |
| 242 | 1.54 |  | 138 | 1.75 |  | CC1(C)CCCN(CCCCC2CCc3ccccc32)C1 (stereo unspecified) |
| 63.6 | 0.9 |  | 1.2 | 52 |  | CC1(C)CCCN(CCCc2cccc3sccc23)C1 |
| 34.3 |  |  |  |  |  | Cc1ccccc1NC(=N)Nc1ccccc1C [DITOLYLGUANIDINE] |
| 1990 |  |  | 5.6 | 339 |  | CC1(C)CCCN(CCCn2nnc3ccccc32)C1 |
